From ChEMBL document CHEMBL4145672, “Structural Characterization of Terpenoids from Abies holophylla Using Computational and Statistical Methods and Their Biological Activities” (J Nat Prod, 2018)

How the values were obtained:
BV-2 = assay: Antiinflammatory activity in mouse BV2 cells assessed as inhibition of LPS-induced nitric oxide production measured after 24 hrs by Griess assay; type: functional, cell-based; settings: BV-2, 24 h
Outline: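 Murine microglial BV2 cells were seeded at 4 × 10^4 cells/well and exposed to a range of compound concentrations. LPS (100 ng/mL) was added and cells were incubated 24 h. Nitrite in the medium was reacted 10 min with Griess reagent (0.1% N-1-naphthylethylenediamine dihydrochloride, 1% sulfanilamide in 5% phosphoric acid), read at 570 nm and quantified against a sodium nitrite standard curve. IC50 values are reported.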

[1] = Cytotoxicity against mouse BV2 cells assessed as cell viability at 20 uM measured after 24 hrs by MTT assay relative to control; type: cell-based, BV-2; settings: read-out: Activity
Outline: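 BV2 cells under the NO assay conditions (LPS 100 ng/mL, 24 h) were given 20 μM of each compound, with some data collected at 5 μM. Viability was measured by MTT and expressed as percent. Values are means ± SD of three independent experiments.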

HCT-15 = assay: Cytotoxicity against human HCT15 cells assessed as cell growth inhibition measured after 48 hrs by sulforhodamine B assay; type: functional, cell-based; settings: HCT-15, 48 h
Outline: (§1)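 The SRB assay was run on ATCC-derived human tumor lines maintained at the Korea Research Institute of Chemical Technology. Read-out was cell growth. IC50 is the concentration giving 50% growth inhibition. Cisplatin served as positive control.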

C6 [2] = assay: Neuroprotective activity in rat C6 cells assessed as induction of nerve growth factor secretion at 5 uM measured after 24 hrs by ELISA relative to control; type: functional
Outline: (§2)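 Rat C6 glioma cells were seeded at 1 × 10^5 cells/well. After 24 h they were switched to serum-free DMEM and treated with compound (20 μM, some at 5 μM) for 24 h. NGF secreted into the conditioned medium was quantified by ELISA and expressed as percent of untreated control (100%). Values are means ± SD of three independent experiments.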

C6 [3] = assay: Neuroprotective activity in rat C6 cells assessed as induction of nerve growth factor secretion at 20 uM measured after 24 hrs by ELISA relative to control; type: functional; outline: as §2
[4] = Cytotoxicity against rat C6 cells assessed as cell viability at 20 uM measured after 24 hrs by MTT assay relative to control; type: cell-based; settings: read-out: Activity
Outline: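 Rat C6 glioma cells were seeded at 1 × 10^5 cells/well. After 24 h they were switched to serum-free DMEM containing 20 μM compound for another 24 h. Viability was determined by MTT as percent of untreated control, some data at 5 μM. Values are means ± SD of three independent experiments.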

[5] = Cytotoxicity against rat C6 cells assessed as cell viability at 5 uM measured after 24 hrs by MTT assay relative to control; type: cell-based; settings: read-out: Activity
Outline: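 C6 glioma cells were seeded at 1 × 10^5 cells/well, grown 24 h, then switched to serum-free DMEM with compound (5 μM here) for another 24 h. Viability was read by MTT as % of untreated cells. Values are means ± SD of three independent experiments.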

SK-MEL-2 = assay: Cytotoxicity against human SK-MEL-2 cells assessed as cell growth inhibition measured after 48 hrs by sulforhodamine B assay; type: functional, cell-based; settings: SK-MEL-2, 48 h; outline: as §1
SK-OV-3 = assay: Cytotoxicity against human SKOV3 cells assessed as cell growth inhibition measured after 48 hrs by sulforhodamine B assay; type: functional, cell-based; settings: SK-OV-3, 48 h; outline: as §1
A549 = assay: Cytotoxicity against human A549 cells assessed as cell growth inhibition measured after 48 hrs by sulforhodamine B assay; type: functional, cell-based; settings: A549, 48 h; outline: as §1
[6] = Cytotoxicity against mouse BV2 cells assessed as cell viability at 5 uM measured after 24 hrs by MTT assay relative to control; type: cell-based, BV-2; settings: read-out: Activity
Outline: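 BV2 murine microglia were seeded at 4 × 10^4 cells/well, exposed to compound (5 μM here), and stimulated with LPS 100 ng/mL for 24 h. Viability was read by MTT and expressed as % of control. Values are means ± SD of three independent experiments.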

Structure (SMILES)	IC50 (BV-2) [µM]	viability at 24 h, 20 µM [1] [%]	IC50 (HCT-15) [µM]	Activity (C6 [2]) [%]	Activity (C6 [3]) [%]	viability at 24 h, 20 µM [4] [%]	viability at 24 h, 5 µM [5] [%]	IC50 (SK-MEL-2) [µM]	IC50 (SK-OV-3) [µM]	IC50 (A549) [µM]	viability at 24 h, 5 µM [6] [%]
C[C@]12CCC[C@@](C)(C(=O)O)[C@@H]1CCC1=CC(=O)CC[C@@H]12	18.1	124									
CC1(C)CCC[C@]2(C)[C@H]3CC(=O)O[C@]3(C)CC[C@@H]12	20.3	131									
CC1=CC(O)(C[C@@H](C)[C@]2(C)CC=C3C4=CC[C@H]5C(C)(C)[C@H](O)CC[C@]5(C)[C@@H]4CC[C@]32C)OC1=O (stereo not given in full)	4	9.7	> 10	158.1	121.7	56.7	108	4.2	> 10	> 10	154
CC1(C)O[C@H]2C[C@H]3C(=C[C@]21O)CC[C@@H]1[C@]3(C)CCC[C@@]1(C)C(=O)O					136.9	99					
C=C(C)[C@@H]1CC=C2[C@@H](CC=C3[C@@]2(C)CC[C@@]3(C)[C@H](C)C[C@@H]2C[C@@H](C)C(=O)O2)[C@@]1(C)CCC(=O)OC	39.7	86.8	2.3					1.7	6.2	2.4	
C=C(CC(=O)C[C@@H](C)[C@]1(C)CCC(=C)[C@]12CC[C@@H]1C2=CC[C@@H](C(=C)C)[C@]1(C)CCC(=O)O)C(=O)O					173.3	112					
C/C(=C\CO)[C@@H](O)C[C@@H]1[C@@]2(C)CCCC(C)(C)[C@@H]2CC[C@@]1(C)O	19.5	122			125.7	99.8					
C=C(C)[C@@H]1C=CC2=C3CC[C@@](C)([C@H](C)CC(=O)C[C@@H](C)C(=O)O)[C@]3(C)CC[C@H]2[C@@]1(C)CCC(=O)O					146.1	110					
C=C(CC(=O)C[C@@H](C)[C@H]1CC[C@@]2(C)C3=CC[C@H]4C(C)(C)C(=O)CC[C@]4(C)[C@@H]3CC[C@]12C)C(=O)O	15	125			178.9	98.5					
C/C(=C\C(=O)C[C@@H](C)[C@@H]1CC=C2C3=CC[C@H]4C(C)(C)[C@H](O)CC[C@]4(C)[C@@H]3CC[C@]21C)C(=O)O	10.3	9.9	> 10		156	85.7		7.2	> 10	> 10	
C=C(C)[C@@H]1CC=C2[C@@H](CC[C@]23C(=C)CC[C@@]3(C)[C@H](C)CC(=O)/C=C(\C)C(=O)O)[C@@]1(C)CCC(=O)O	19.1	136			195.1	104					
C/C(=C\[C@H](O)C[C@@H](C)[C@H]1CC[C@@]2(C)C3=CC[C@H]4C(C)(C)C(=O)CC[C@]4(C)[C@@H]3CC[C@]12C)C(=O)O	29.8	125	> 10		140.9	111		8.8	> 10	> 10	
CC1=CC(O)(C[C@@H](C)[C@H]2CC[C@@]3(C)C4=CC[C@H]5C(C)(C)C(=O)CC[C@]5(C)[C@@H]4CC[C@]23C)OC1=O (stereo not given in full)	10.2	15.9	> 10					4.1	> 10	9.4	
CC(=O)/C=C/C1[C@](C)(O)CC[C@H]2C(C)(C)CCC[C@]12C (stereo not given in full)	9.8	114									
C/C(=C\CO)[C@H](O)C[C@@H]1[C@@]2(C)CCCC(C)(C)[C@@H]2CC[C@@]1(C)O					127.9	104					
C=C[C@@](C)(O)[C@H]1C[C@@H]2[C@@]3(C)CCCC(C)(C)[C@@H]3CC[C@@]2(C)O1	42.2	118									
C=C[C@@]1(C)O[C@]2(C)CC[C@H]3C(C)(C)CCC[C@]3(C)[C@H]2C[C@H]1O	25	112									
C/C(=C\C(=O)C[C@@H](C)[C@H]1CC[C@@]2(C)C3=CC[C@H]4C(C)(C)C(=O)CC[C@]4(C)[C@@H]3CC[C@]12C)C(=O)O	10.5	19.4	> 10		153.9	62.2		3.2	7.7	8.7	
C[C@@H]1C[C@]2(C[C@@H](C)[C@]3(CC[C@@]4(C)[C@@H]5CC[C@H]6C(C)(C)[C@H](O)CC[C@@]67C[C@@]57CC[C@@]43C)O2)OC1=O			> 10		149.3	107		8.5	> 10	> 10	
C=C(C)[C@@H]1CC=C2[C@@H](CC[C@]3(C)[C@@H]([C@H](C)C[C@@H]4C[C@@H](C)C(=O)O4)CC[C@@]23C)[C@@]1(C)CCC(=O)OC	17.3	123	8.1					5.5	> 10	> 10	
C/C(=C\CC[C@@H](C)[C@H]1CC[C@@]2(C)[C@@H]3CC[C@H]4C(C)(C)[C@@H](O)CC[C@@]45C[C@@]35CC[C@]12C)C(=O)O [MANGIFEROLIC ACID]	12.8	35.2			128.6	79.3					
C/C(=C\CC[C@@H](C)[C@H]1CC[C@@]2(C)[C@@H]3CC[C@H]4C(C)(C)C(=O)CC[C@@]45C[C@@]35CC[C@]12C)C(=O)O [MANGIFERONIC ACID]	9	21									
C=C[C@@]1(C)C=C2CC[C@@H]3[C@](C)(CCC[C@@]3(C)C(=O)O)[C@H]2CC1 [PIMARIC ACID]	13.6	117									
CCCCC/C=C/C(=O)CCc1ccc(O)c(OC)c1 [SHOGAOL]					158.2	110					
CNC(=N)NCCC[C@H](N)C(=O)O [TILARGININE]		105									
